From ChEMBL document CHEMBL3112482, “Nonclassical antifolates, part 5. Benzodiazepine analogs as a new class of DHFR inhibitors: synthesis, antitumor testing and molecular modeling study” (Eur J Med Chem, 2014)

What was measured:
Format in all cases: functional
M14 = experiment: Growth inhibition of human M14 cells at 10 uM after 48 hrs; settings: M14, 48 h, read-out: GI
Method in brief: (§1)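 Single-dose primary screen in the NCI 60 human tumour cell line panel, run at the NCI facility. The panel covers nine subpanels: leukaemia, non-small cell lung, colon, CNS, melanoma, ovarian, renal, prostate and breast. Read-out was percent growth of treated cells, shown as a mean graph and reported as percent growth inhibition.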

Malme-3M = experiment: Growth inhibition of human MALME-3M cells at 10 uM after 48 hrs; settings: read-out: GI; method in brief: as §1
LOX IMVI = experiment: Growth inhibition of human LOXIMVI cells at 10 uM after 48 hrs; settings: read-out: GI; method in brief: as §1
U-251 = experiment: Growth inhibition of human U251 cells at 10 uM after 48 hrs; settings: U-251, 48 h, read-out: GI
Method in brief: (§2)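 NCI 60-cell-line disease-oriented human tumor panel, single-dose primary screen at 10 µM. Data given as mean-graph percent growth of treated cells, reported as percent growth inhibition (GI %).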

SF-295 = experiment: Growth inhibition of human SF295 cells at 10 uM after 48 hrs; settings: SF-295, 48 h, read-out: GI; method in brief: as §2
KM12 = experiment: Growth inhibition of human KM12 cells at 10 uM after 48 hrs; settings: KM12, 48 h, read-out: GI; method in brief: as §1
HCT-15 = experiment: Growth inhibition of human HCT15 cells at 10 uM after 48 hrs; settings: HCT-15, 48 h, read-out: GI; method in brief: as §1
HCT-116 = experiment: Growth inhibition of human HCT116 cells at 10 uM after 48 hrs; settings: HCT-116, 48 h, read-out: GI; method in brief: as §1
COLO 205 = experiment: Growth inhibition of human COLO205 cells at 10 uM after 48 hrs; settings: COLO 205, 48 h, read-out: GI; method in brief: as §1
NCI-H522 = experiment: Growth inhibition of human NCI-H522 cells at 10 uM after 48 hrs; settings: NCI-H522, 48 h, read-out: GI; method in brief: as §1
[1] = Growth inhibition of human HOP92 cells at 10 uM after 48 hrs; settings: HOP-92, 48 h, read-out: GI; method in brief: as §1
HOP-62 = experiment: Growth inhibition of human HOP62 cells at 10 uM after 48 hrs; settings: HOP-62, 48 h, read-out: GI; method in brief: as §1
RPMI-8226 = experiment: Growth inhibition of human RPMI8226 cells at 10 uM after 48 hrs; settings: RPMI-8226, 48 h, read-out: GI; method in brief: as §1
HL-60(TB) = experiment: Growth inhibition of human HL-60(TB) cells at 10 uM after 48 hrs; settings: HL-60, 48 h, read-out: GI
Method in brief: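 NCI 60-cell-line human tumour panel covering nine subpanels (leukaemia, non-small cell lung, colon, CNS, melanoma, ovarian, renal, prostate, breast), run at the NCI facility. Primary screen tested a single dose of each compound. Read-out was percent growth of treated cells versus untreated cells, reported from the mean graph as percentage growth inhibition.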

MDA-MB-468 = experiment: Growth inhibition of human MDA-MB-468 cells at 10 uM after 48 hrs; settings: MDA-MB-468, 48 h, read-out: GI; method in brief: as §1
DU-145 = experiment: Growth inhibition of human DU145 cells at 10 uM after 48 hrs; settings: DU-145, 48 h, read-out: GI; method in brief: as §1
SN12C = experiment: Growth inhibition of human SN12C cells at 10 uM after 48 hrs; settings: read-out: GI; method in brief: as §2
[2] = Growth inhibition of human RXF393 cells at 10 uM after 48 hrs; settings: RXF 393, 48 h, read-out: GI; method in brief: as §1
ACHN = experiment: Growth inhibition of human ACHN cells at 10 uM after 48 hrs; settings: read-out: GI; method in brief: as §1
A498 = experiment: Growth inhibition of human A498 cells at 10 uM after 48 hrs; settings: A498, 48 h, read-out: GI; method in brief: as §1
IGROV-1 = experiment: Growth inhibition of human IGROV1 cells at 10 uM after 48 hrs; settings: IGROV-1, 48 h, read-out: GI; method in brief: as §1
UACC-62 = experiment: Growth inhibition of human UACC62 cells at 10 uM after 48 hrs; settings: UACC-62, 48 h, read-out: GI; method in brief: as §2
SK-MEL-5 = experiment: Growth inhibition of human SK-MEL-5 cells at 10 uM after 48 hrs; settings: SK-MEL-5, 48 h, read-out: GI; method in brief: as §2
[3] = Cytotoxicity against human breast cancer cells at 10 uM after 48 hrs; settings: Cancer cell lines; method in brief: as §1
[4] = Cytotoxicity against human melanoma cells at 10 uM after 48 hrs; settings: Melanoma cell; method in brief: as §1
[5] = Cytotoxicity against human colon cancer cells at 10 uM after 48 hrs; settings: Cancer cell lines; method in brief: as §1
[6] = Cytotoxicity against human leukemia cells at 10 uM after 48 hrs; settings: Leukemia cell
[7] = Cytotoxicity against human non-small cell lung cancer cells at 10 uM after 48 hrs; settings: Cancer cell lines; method in brief: as §1
[8] = read-out: LC50 (the source's name)

Compound	inhibition of growth at 10 µM (M14)	inhibition of growth at 10 µM (Malme-3M)	inhibition of growth at 10 µM (LOX IMVI)	inhibition of growth at 10 µM (U-251)	inhibition of growth at 10 µM (SF-295)	inhibition of growth at 10 µM (KM12)	inhibition of growth at 10 µM (HCT-15)	inhibition of growth at 10 µM (HCT-116)	inhibition of growth at 10 µM (COLO 205)	inhibition of growth at 10 µM (NCI-H522)	inhibition of growth at 10 µM [1]	inhibition of growth at 10 µM (HOP-62)	inhibition of growth at 10 µM (RPMI-8226)	inhibition of growth at 10 µM (HL-60(TB))	inhibition of growth at 10 µM (DU-145)	inhibition of growth at 10 µM (SN12C)	inhibition of growth at 10 µM [2]	inhibition of growth at 10 µM (ACHN)	inhibition of growth at 10 µM (A498)	inhibition of growth at 10 µM (IGROV-1)	further results
COc1ccc(/C=C2\CCCc3c2nc(C)nc3-c2ccc(OC)cc2)cc1	< 30%	< 30%	< 30%	< 30%	< 30%	< 30%	< 30%	< 30%	< 30%	< 30%	< 30%	< 30%	50.1%	< 30%	< 30%	< 30%	< 30%	< 30%	< 30%	< 30%	inhibition of growth at 10 µM (MDA-MB-468): < 30%; inhibition of growth at 10 µM (UACC-62): < 30%; inhibition of growth at 10 µM (SK-MEL-5): < 30%
COc1ccc(/C=C2\CCCC3=C(c4ccc(OC)cc4)Nc4ccccc4N=C32)cc1	< 30%	< 30%	42.6%	< 30%	< 30%	72.5%	< 30%	61.9%	< 30%	93.4%	< 30%	< 30%	74.3%	< 30%	< 30%	< 30%	< 30%	< 30%	< 30%	< 30%	inhibition of growth at 10 µM (MDA-MB-468): 56.4%; inhibition of growth at 10 µM (UACC-62): 32%; inhibition of growth at 10 µM (SK-MEL-5): < 30%
COc1ccc(/C=C2\CCCc3c2nc(N)nc3-c2ccc(OC)c(OC)c2)cc1OC	42.7%	47.5%	87.1%	62.2%	< 30%	67.9%	64.1%	92.1%	54%	83.3%	< 30%	43%	84.8%	57.7%	< 30%	42.6%	79.1%	72.7%	< 30%	42.9%	GI50 [3]: 3.9 µM; LC50 (concentration killing 50% of cells) [3]: > 100 µM; TGI [3]: 87.3 µM; GI50 [4]: 5.5 µM; TGI [4]: 73.4 µM; CC50 [4, 8]: 95.6 µM; GI50 [5]: 17.4 µM; TGI [5]: 75.8 µM; CC50 [5, 8]: 89.8 µM; GI50 [6]: 2.1 µM; LC50 [6]: > 100 µM; TGI [6]: 65.1 µM; GI50 [7]: 22.1 µM; TGI [7]: 71.1 µM; CC50 [7, 8]: 94.3 µM; inhibition of growth at 10 µM (UACC-62): 47.2%; inhibition of growth at 10 µM (SK-MEL-5): 60.3%
Cc1nc2c(c(-c3ccc(Br)cc3)n1)CCC/C2=C\c1ccc(Br)cc1	< 30%	< 30%	< 30%	< 30%	< 30%	< 30%	< 30%	55.8%	< 30%	< 30%	< 30%	< 30%	73.7%	< 30%	< 30%	< 30%	< 30%	< 30%	< 30%	< 30%	inhibition of growth at 10 µM (MDA-MB-468): < 30%; inhibition of growth at 10 µM (UACC-62): < 30%; inhibition of growth at 10 µM (SK-MEL-5): < 30%
